The species named for assay [1] is Rattus norvegicus. In words: Selectivity ratio of Ki for rat dopamine D2L receptor to Ki for rat dopamine D3 receptor. Summed up: (§1)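 Inhibition of [3H]spiroperidol (16.2 Ci/mmol) binding to rat D2 or D3 receptors expressed in HEK-293 cells. Buffer contains 0.9% NaCl; "high [radioligand]" protocol. IC50 converted to Ki by Cheng–Prusoff. Means ± SEM of 3–6 experiments, each in triplicate.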

Assay [2] deals with D(2) dopamine receptor (Rattus norvegicus, UniProt P61169). In words: Displacement of [3H]spiroperidol from rat dopamine D2L receptor expressed in HEK293 cells. It counts as cell-based. Summed up:
as §1
Background: Displacement assays read how much labelled ligand stays bound in the presence of the test substance.

In assay [3] the target is D(3) dopamine receptor (Rattus norvegicus, UniProt P19020). Description: Displacement of [3H]spiroperidol from rat dopamine D3 receptor expressed in HEK293 cells. The assay is classed as cell-based. The method, boiled down:
as §1

In assay [4] the test system is Rattus norvegicus. Description: Antiparkinsonian activity in 6-OHDA-lesioned Sprague-Dawley rat assessed as stimulation of rotational activity at 10 umol/kg measured up to 12 hrs. The assay is classed as functional, organism-based. The method, boiled down:
(§2)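 Male Sprague–Dawley rats (290–320 g) with a left medial forebrain bundle 6-OHDA lesion, confirmed by apomorphine challenge. Drug given i.p. in water/saline; vehicle controls. Contralateral (clockwise) rotations counted in a rotometry harness chamber in 30-min bins over up to 12 h. Doses 5 or 10 μmol/kg. Mean ± SEM of 3–4 rats; ANOVA with Dunnett's test.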

Assay [5] concerns Rattus norvegicus. In words: Antiparkinsonian activity in Sprague-Dawley rat assessed as reversal of reserpine-induced akinesia at 5 umol/kg, sc administered in deionized water measured up to 400 mins. It counts as functional, organism-based. Summed up: (§3)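 Male Sprague–Dawley rats (220–225 g) given reserpine 5 mg/kg s.c. 18 h before test drug. After 1 h acclimatization, drug given at 5 μmol/kg (i.p., or s.c. for ropinirole). Horizontal activity counted by infrared beam breaks for 6 h in 30-min intervals, compared with reserpine controls. n = 4; ANOVA with Dunnett's test.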

In assay [6] the test system is Radical scavenging activity. Description: Antioxidant activity assessed as inhibition of DPPH free radical scavenging activity. The assay is classed as functional. Summed up: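 Compounds in methanol (20–250 μM solutions) mixed 1:1 with 200 μM methanolic DPPH. Shaken 25 min at 30 °C, absorbance read at 517 nm. Methanol-only wells used for background; ascorbic acid as standard. % scavenging = (control A − sample A)/control A × 100.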

Assay [7] has as its system MN9D. Description: Neuroprotective activity in mouse MN9D cells assessed as protection against MPP+-induced toxicity pretreated for 1 hr followed by MPP+-challenge measured after 24 hrs by MTT assay. The assay is classed as functional, cell-based. The method, boiled down:
(§4)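 MN9D mouse dopaminergic hybridoma cells seeded at 1 × 10^4 per well on poly-L-lysine and equilibrated 40 h. Pretreated 1 h with compound (0.001–20 μM), then cotreated with 100 μM MPP+ for 24 h at 37 °C. Viability by MTT (0.5 mg/mL final, 3 h), formazan in DMSO/methanol, A570–A690. Means ± SD of three experiments in 4–6 replicates; ANOVA with Tukey's test.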
(In general: Formazan colour is commonly taken as a measure of viable cells.)

The test system of assay [8] is Rattus norvegicus. In words: Antiparkinsonian activity in 6-OHDA-lesioned Sprague-Dawley rat assessed as stimulation of rotational activity measured as time required to reach peak effect at 9.28 mg/kg, ip. It counts as functional. The conditions noted are these: route intraperitoneal. Summed up: as §2
Assay [9] deals with Rattus norvegicus. In words: Antiparkinsonian activity in 6-OHDA-lesioned Sprague-Dawley rat assessed as stimulation of rotational activity at 4.64 mg/kg, ip measured for 7 hrs. Set-up: dose 4.64 mg/kg. The assay is classed as functional, organism-based. Summed up:
as §2

Assay [10] concerns Rattus norvegicus. Description: Antiparkinsonian activity in 6-OHDA-lesioned Sprague-Dawley rat assessed as stimulation of rotational activity at 9.28 mg/kg, ip measured for 10 hrs. It counts as functional, organism-based. Details: dose 9.28 mg/kg. The method, boiled down: as §2
In assay [11] the test system is Rattus norvegicus. In words: Antiparkinsonian activity in 6-OHDA-lesioned ip dosed Sprague-Dawley rat assessed as stimulation of rotational activity measured up to 12 hrs. The assay is classed as functional, organism-based. Summed up: as §2
In assay [12] the test system is Rattus norvegicus. In words: Antiparkinsonian activity in Sprague-Dawley rat assessed as reversal of reserpine-induced akinesia at 5 umol/kg, ip administered in deionized water measured up to 400 mins. The assay is classed as functional, organism-based. The method, boiled down:
as §3

The species named for assay [13] is Homo sapiens. In words: Selectivity ratio of EC50 for human dopamine D2 receptor to EC50 for human dopamine D3 receptor.
In assay [14] the target is D(3) dopamine receptor (Homo sapiens, UniProt P35462). In words: Agonist activity at human dopamine D3 receptor expressed in CHO cells assessed as stimulation of [35S]GTPgammaS binding. It counts as functional, cell-based. On the technique in general: Binding of GTPγS marks nucleotide exchange on a G protein.
Chain of D(3) dopamine receptor (Homo sapiens, UniProt P35462) (P35462 whole entry): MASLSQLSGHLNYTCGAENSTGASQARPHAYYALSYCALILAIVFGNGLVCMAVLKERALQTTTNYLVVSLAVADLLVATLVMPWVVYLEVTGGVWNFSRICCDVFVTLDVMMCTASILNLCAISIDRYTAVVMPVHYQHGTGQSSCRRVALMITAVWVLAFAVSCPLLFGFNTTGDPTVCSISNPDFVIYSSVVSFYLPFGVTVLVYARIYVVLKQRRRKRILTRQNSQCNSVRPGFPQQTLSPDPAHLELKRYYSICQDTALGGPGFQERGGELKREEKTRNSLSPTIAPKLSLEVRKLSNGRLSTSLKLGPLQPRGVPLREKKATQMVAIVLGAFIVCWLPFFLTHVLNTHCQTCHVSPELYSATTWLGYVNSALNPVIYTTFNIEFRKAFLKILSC
Assay [15] deals with T1, D(2) dopamine receptor (Homo sapiens, UniProt P14416). Description: Agonist activity at human dopamine D2 receptor expressed in CHO cells assessed as stimulation of [35S]GTPgammaS binding relative to dopamine. The assay is classed as functional, cell-based. The method, boiled down: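 [35S]GTPγS (1250 Ci/mmol) binding stimulated in CHO cells expressing human D2. EC50 is the concentration giving half-maximal stimulation. […] Means ± SEM of 3–6 experiments, each in triplicate.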
T1 sequence (P14416 whole entry): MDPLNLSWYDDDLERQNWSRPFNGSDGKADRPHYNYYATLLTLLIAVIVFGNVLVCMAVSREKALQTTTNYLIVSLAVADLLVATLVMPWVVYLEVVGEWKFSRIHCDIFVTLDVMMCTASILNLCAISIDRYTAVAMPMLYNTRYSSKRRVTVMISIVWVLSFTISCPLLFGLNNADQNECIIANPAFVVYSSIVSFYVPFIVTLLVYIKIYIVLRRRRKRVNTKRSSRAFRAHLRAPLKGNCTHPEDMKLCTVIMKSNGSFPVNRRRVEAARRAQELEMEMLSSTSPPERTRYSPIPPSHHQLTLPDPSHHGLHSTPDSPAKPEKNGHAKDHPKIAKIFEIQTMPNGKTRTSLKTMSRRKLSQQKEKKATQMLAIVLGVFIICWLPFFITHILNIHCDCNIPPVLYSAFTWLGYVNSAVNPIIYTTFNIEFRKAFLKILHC

Assay [16] concerns the target T1, D(2) dopamine receptor. In words: Agonist activity at human dopamine D2 receptor expressed in CHO cells assessed as stimulation of [35S]GTPgammaS binding. It counts as functional, cell-based. Summed up:
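[35S]GTPγS (1250 Ci/mmol) binding stimulated in CHO cells expressing human D2. EC50 is the concentration giving half-maximal stimulation. Means ± SEM of 3–6 experiments, each in triplicate.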

The test system of assay [17] is MN9D. In words: Neuroprotective activity in mouse MN9D cells assessed as protection against MPP+-induced toxicity at 0.001 to 20 uM pretreated for 1 hr followed by MPP+-challenge measured after 24 hrs by MTT assay. It counts as functional, cell-based. The method, boiled down:
as §4

Assay [18] has as its system Rattus norvegicus. In words: Antiparkinsonian activity in 6-OHDA-lesioned Sprague-Dawley rat assessed as stimulation of rotational activity measured as time required to reach peak effect at 6.56 mg/kg, ip. It counts as functional. The conditions noted are these: route intraperitoneal. Summed up:
as §2

Assay [19] has as its system Rattus norvegicus. In words: Antiparkinsonian activity in 6-OHDA-lesioned Sprague-Dawley rat assessed as stimulation of rotational activity at 3.28 mg/kg, ip measured for 7 hrs. It counts as functional, organism-based. Set-up: dose 3.28 mg/kg. The method, boiled down:
as §2

The subject of assay [20] is Rattus norvegicus. In words: Antiparkinsonian activity in 6-OHDA-lesioned Sprague-Dawley rat assessed as stimulation of rotational activity at 6.56 mg/kg, ip measured for 10 hrs. The assay is classed as functional, organism-based. Set-up: dose 6.56 mg/kg. Summed up: as §2
The target in assay [21] is T1, D(2) dopamine receptor. In words: Agonist activity at human dopamine D2 receptor expressed in CHO cells assessed as stimulation of [35S]GTPgammaS binding.
Assay [22] concerns the target T1, D(2) dopamine receptor. Description: Agonist activity at human dopamine D2 receptor expressed in CHO cells assessed as stimulation of [35S]GTPgammaS binding relative to dopamine.
Assay [23] concerns Rattus norvegicus. Description: Antiparkinsonian activity in 6-OHDA-lesioned Sprague-Dawley rat assessed as stimulation of rotational activity at 2.5 umol/kg measured for 5 hrs in presence of haloperidol. The assay is classed as functional, organism-based.
Assay [24] has as its system Rattus norvegicus. In words: Antiparkinsonian activity in Sprague-Dawley rat assessed as reversal of reserpine-induced akinesia at 5 umol/kg, ip administered in 10% beta-hydroxy cyclodextrin solution measured up to 400 mins. The assay is classed as functional, organism-based. Summed up: as §3

The values that follow come from ChEMBL document CHEMBL3124863, “Structural modifications of neuroprotective anti-Parkinsonian (-)-N6-(2-(4-(biphenyl-4-yl)piperazin-1-yl)-ethyl)-N6-propyl-4,5,6,7-tetrahydrobenzo[d]thiazole-2,6-diamine (D-264): an effort toward the improvement of in vivo efficacy of the parent molecule” (J Med Chem, 2014).

As a reminder, the Ki is the equilibrium dissociation constant of an inhibitor or competing ligand from its target. A high value points to weaker binding. Usually EC50 stands for the concentration that produces a half-maximal response. As a reminder, the Emax is the size of the effect at its maximum, as opposed to the concentration needed.

Activity calls are given as the source filed them. The calls are words filed in the database; no cut-off is given here.

Chain of D(3) dopamine receptor (Rattus norvegicus, UniProt P19020) (P19020 whole entry): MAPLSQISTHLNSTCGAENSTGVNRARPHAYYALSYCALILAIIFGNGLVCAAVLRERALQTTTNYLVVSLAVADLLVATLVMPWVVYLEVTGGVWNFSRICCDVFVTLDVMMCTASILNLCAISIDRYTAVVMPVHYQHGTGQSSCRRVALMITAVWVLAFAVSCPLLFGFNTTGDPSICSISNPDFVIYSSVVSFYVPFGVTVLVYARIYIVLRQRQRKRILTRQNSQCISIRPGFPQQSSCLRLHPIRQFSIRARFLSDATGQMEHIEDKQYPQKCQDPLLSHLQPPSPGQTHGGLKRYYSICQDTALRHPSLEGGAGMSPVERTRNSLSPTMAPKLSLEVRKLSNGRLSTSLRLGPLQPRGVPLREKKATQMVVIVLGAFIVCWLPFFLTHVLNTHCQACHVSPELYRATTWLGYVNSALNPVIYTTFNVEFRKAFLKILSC
Chain of D(2) dopamine receptor (Rattus norvegicus, UniProt P61169) (P61169 whole entry): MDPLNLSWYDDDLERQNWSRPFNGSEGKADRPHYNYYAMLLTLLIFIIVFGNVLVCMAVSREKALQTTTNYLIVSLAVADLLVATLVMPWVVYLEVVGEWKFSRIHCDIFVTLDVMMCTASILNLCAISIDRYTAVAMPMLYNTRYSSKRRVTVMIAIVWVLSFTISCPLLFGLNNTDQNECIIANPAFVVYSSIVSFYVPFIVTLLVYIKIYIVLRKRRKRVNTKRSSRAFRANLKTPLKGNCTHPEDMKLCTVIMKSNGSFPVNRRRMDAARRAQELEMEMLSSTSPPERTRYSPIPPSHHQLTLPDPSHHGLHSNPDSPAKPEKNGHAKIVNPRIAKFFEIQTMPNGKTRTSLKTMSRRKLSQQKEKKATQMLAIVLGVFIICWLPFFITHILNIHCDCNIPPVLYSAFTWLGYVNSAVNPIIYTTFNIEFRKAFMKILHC

In the case of `CCCN(CCN1CCN(c2ccc(-c3cccc(OC)c3)cc2)CC1)C1CCc2nc(N)sc2C1` (racemic), in assay [1], the Ratio Ki is 220. The Ki worked out at 0.464 µM in assay [2] and 0.00211 µM in [3].
Taken in the same sequence, the figures for `CCCN(CCN1CCN(c2ccc(-c3ccccc3O)cc2)CC1)C1CCc2nc(N)sc2C1` (racemic) were 115, 0.208 µM and 0.0018 µM.
Take `CCCN(CCC)CCc1cccc2c1CC(=O)N2`: the outcome in assay [4] and in [5] was Active. Further, the inhibition result in [6] was “Dose-dependent effect”.
In the case of `CCCN(CCN1CCN(c2ccc(-c3ccc(O)cc3)cc2)CC1)C1CCc2nc(N)sc2C1` (racemic), the Ratio Ki in assay [1] stood at 196. Besides, the Ki amounted to 0.23 µM in [2] and 0.00117 µM in assay [3].
For `CCCN(CCN1CCN(c2ccc(-c3cccc(O)c3)cc2)CC1)C1CCc2nc(N)ncc2C1` (racemic), the Ratio Ki in [1] is 196. In addition, the values for the Ki in assay [2] and in assay [3] were 13.1 µM and 0.067 µM, respectively.
For `CCCN(CCN1CCN(c2ccc(-c3ccccc3OC)cc2)CC1)C1CCc2nc(N)sc2C1` (racemic) the same measures were 78, 0.274 µM and 0.00357 µM.
Taken in the same sequence, the figures for `CCCN(CCCCN1CCN(c2ccc(-c3cccc(O)c3)cc2)CC1)C1CCc2nc(N)sc2C1` (racemic) were 60, 0.567 µM and 0.00943 µM.
In the case of `CCCN(CCN1CCN(c2ccc(-c3cccc(O)c3)cc2)CC1)[C@H]1CCc2nc(N)sc2C1`, the Activity result in [7] and in [11] was “Dose-dependent effect” throughout. Besides, the Time in assay [8] worked out at 7.5 h. Also, the result in assay [9], in assay [10] and in assay [12] was Active. Moreover, the inhibition entry in [6] is “Dose-dependent effect”. Besides, the Ratio EC50 in [13] was 159. Further, the EC50 was 0.0001 µM in assay [14] and 0.0159 µM in assay [16]. Also, the Emax in assay [15] stood at 116%. The Ratio Ki in assay [1] worked out at 213. Further, the Ki in assay [2] stood at 0.369 µM; in [3], 0.00173 µM.
On to `CCCN(CCN1CCN(c2ccc(-c3cccc(O)c3)cc2)CC1)[C@H]1CCc2c(O)cccc2C1`, for which the inhibition entry in assay [6] was “Dose-dependent effect”. Also, the Ratio Ki in assay [1] was found to be 36. Further, the results for the Ki in [2] and in assay [3] were 0.0278 µM and 0.00077 µM, respectively.
On to `CCCN(CCN1CCN(c2ccc(-c3cccc(OC)c3)cc2)CC1)[C@H]1CCc2nc(N)sc2C1`, for which, in assay [17], the outcome was inactive. The Time in [18] is 7.5 h. Further, the outcome in assay [19], in assay [20] and in assay [12] was Active. Also, the Activity result in [11] is “Dose-dependent effect”. The inhibition result in assay [6] is “Dose-dependent effect”. Further, in assay [13], the Ratio EC50 was 10.8. In addition, the figures for the EC50 in [14] and in [21] were 0.00342 µM and 0.0368 µM, respectively. In assay [1], the Ratio Ki amounted to 147. Further, the values for the Ki in assay [2] and in [3] were 0.343 µM and 0.00233 µM, respectively. The Emax in assay [22] was determined as 105%.
Regarding `O=C1O[C@H]([C@@H](O)CO)C(O)=C1O`, the inhibition entry in assay [6] is “Dose-dependent effect”.
Turning to `CCCN(CCN1CCN(c2ccc(-c3ccc(OC)cc3)cc2)CC1)C1CCc2nc(N)sc2C1` (racemic), in assay [1], the Ratio Ki was 151. Also, the values for the Ki in assay [2] and in [3] were 0.213 µM and 0.00141 µM, respectively.
Regarding `CCCN(CCN1CCN(c2ccc(-c3ccccc3)cc2)CC1)C1CCc2nc(N)ncc2C1` (racemic), in assay [1], the Ratio Ki was determined as 201. The Ki was found to be 0.735 µM in assay [2] and 0.00365 µM in assay [3].
Taken in the same sequence, the figures for `CCCN(CCN1CCN(c2ccc(-c3cccc(O)c3)cc2)CC1)C1CCc2nc(N)sc2C1` (racemic) were 289, 0.347 µM and 0.0012 µM.
For `CCCN(CCN1CCN(C(=O)c2ccc(-c3ccccc3)cc2)CC1)C1CCc2nc(N)sc2C1` (racemic) the same measures were 174, 1.67 µM and 0.00958 µM.
With `CCCN(CCN1CCN(c2ccc(-c3cccc(O)c3)cc2)CC1)[C@@H]1CCc2nc(N)sc2C1`, the Ratio Ki in assay [1] worked out at 76. Moreover, the Ki in assay [2] was 1.51 µM; in assay [3], 0.0197 µM.
Regarding `CCCN(CCN1CCN(c2ccc(-c3ccccc3)cc2)CC1)[C@H]1CCc2nc(N)sc2C1`, the Activity entry in assay [7] was “Dose-dependent effect”. Further, the result in assay [23] and in [12] was inactive. The outcome in assay [24] was Active. Besides, the inhibition result in assay [6] is “Dose-dependent effect”.
As for `CCCN(CCN1CCN(c2ccc(-c3ccccc3)cc2O)CC1)C1CCc2nc(N)sc2C1` (racemic), the Ratio Ki in [1] was 30. Further, the Ki worked out at 0.0706 µM in assay [2] and 0.00235 µM in assay [3].
